Screening data: PubChem BioAssay, Johns Hopkins Ion Channel Center
TRPC4 act: TRPC4 (mouse) channel activation; B-score at 10 µM; hit rate 0.49% among 310,000; HEK293 TRPC4beta/mu-opioid, Fluo4 calcium fluorescence; stronger effect = higher value; Q9QUQ5;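 active means B-score above 5 SD of library B-scores, and initial fluorescence ratio not above library mean plus 5 SD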;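 further: positive B-score marks a calcium rise read as TRPC4 activation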
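Material: HEK293 stable line with TRPC4beta plus mu-opioid receptor; technique: Fluo4 calcium-sensitive dye fluorescence, kinetic, 1 Hz baseline; timing: Fluo4 dye loading 45 min at room temperature, 110 s recording; controls: assay buffer as low control, maximal DAMGO as high control; read-out: integrated baseline-normalised fluorescence ratio, converted to per-well B score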
Kir21 block: blocks the mouse Kir2.1 inward-rectifier potassium channel. P35561. HEK293-Kir2.1, FluxOR thallium flux fluorescence; stronger effect = lower value. B-score at 10 µM. hit rate 0.85% among 310,000. AID 1672;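 active means fluorescence ratio B-score at or below minus 3 SD of library scores, with starting-brightness B-score within 2 SD, cut at about -4.2 in these data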;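 further: channel flux triggered by added potassium and thallium sulfate stimulus; B-score of peak minus minimum fluorescence over baseline after thallium stimulus; more negative B-score means stronger Kir2.1 block with less thallium influx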
TRPC4 PAM: allosteric potentiators of mouse TRPC4 channel. hit rate 0.42% among 310,000. B-score at 10 µM. AID 2227. Q9QUQ5. HEK293 TRPC4beta/mu-opioid, DAMGO EC20, Fluo-4 Ca2+ flux; stronger effect = higher value;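 active means B-score of calcium response area above 5 SD of library B-scores, with initial fluorescence ratio within 5 SD of library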;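 further: B-score of integrated fluorescence ratio over time as area under calcium response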
TRPC6 inh: mouse TRPC6 channel inhibition; B-score at 10 µM; hit rate 1.1% among 310,000; HEK293-TRPC6, membrane potential dye, ACh-evoked depolarization; stronger effect = lower value; Q61143; AID 2553;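 active means B-score under library mean minus 3 SD, initial fluorescence not abnormally high, positive integrated signal ratio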;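 further: B-score derived from integrated fluorescence ratio over the kinetic read; more negative B-score means stronger inhibition of depolarization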
Target sequence (Q61143 whole entry, looked up): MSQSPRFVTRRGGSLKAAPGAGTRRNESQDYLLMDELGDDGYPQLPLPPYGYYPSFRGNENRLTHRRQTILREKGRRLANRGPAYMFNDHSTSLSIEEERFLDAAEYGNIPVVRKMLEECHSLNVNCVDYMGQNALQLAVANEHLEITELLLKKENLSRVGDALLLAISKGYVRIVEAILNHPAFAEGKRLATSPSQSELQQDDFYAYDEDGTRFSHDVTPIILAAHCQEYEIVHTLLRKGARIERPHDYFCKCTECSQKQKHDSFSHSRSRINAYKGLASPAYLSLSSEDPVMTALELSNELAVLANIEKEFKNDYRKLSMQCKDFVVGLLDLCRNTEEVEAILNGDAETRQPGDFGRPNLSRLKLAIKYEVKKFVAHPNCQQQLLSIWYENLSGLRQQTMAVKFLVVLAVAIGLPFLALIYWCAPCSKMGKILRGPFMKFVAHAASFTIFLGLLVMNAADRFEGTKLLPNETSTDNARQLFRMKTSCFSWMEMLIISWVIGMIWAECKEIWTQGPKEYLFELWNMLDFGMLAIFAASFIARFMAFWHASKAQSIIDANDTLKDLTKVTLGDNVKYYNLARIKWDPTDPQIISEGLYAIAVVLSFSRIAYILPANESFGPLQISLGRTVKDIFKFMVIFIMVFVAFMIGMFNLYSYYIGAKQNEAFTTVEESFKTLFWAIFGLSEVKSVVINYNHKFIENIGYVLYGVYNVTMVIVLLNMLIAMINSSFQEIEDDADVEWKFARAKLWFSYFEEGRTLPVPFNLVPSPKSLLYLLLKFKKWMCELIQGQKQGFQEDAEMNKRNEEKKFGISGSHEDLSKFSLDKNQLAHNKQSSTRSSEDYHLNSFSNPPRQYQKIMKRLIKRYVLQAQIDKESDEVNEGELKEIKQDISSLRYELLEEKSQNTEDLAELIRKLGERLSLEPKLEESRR
TRPC4 block: TRPC4 (mouse) channel inhibition | Q9QUQ5 | B-score at 10 µM | hit rate 0.39% among 300,000 | HEK293 TRPC4beta/mu-opioid, DAMGO-evoked Fluo4 calcium flux; stronger effect = lower value;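 active means B-score over 3 SD under the library average, no early fluorescence shift, positive overall ratio signal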
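Assay system – HEK293 line stably carrying TRPC4beta and mu-opioid receptor · Doses – single dose · Detection – Fluo4 calcium-dye fluorescence, kinetic read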
TRPC6 act: activators of mouse TRPC6 channel; Q61143; HEK293-TRPC6 membrane potential dye fluorescence; stronger effect = higher value; B-score at 10 µM; hit rate 0.13% among 310,000;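 active means B-score of the integrated fluorescence ratio above library mean plus 3 SD, and starting fluorescence ratio within library mean plus 5 SD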;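 further: higher score means more depolarization so channel activation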
* marks the source's active call; other numbers are inactive results; i = inactive. Most compounds without a hit are left out; they make up all but 2.9% or so of the library.

SMILES	TRPC4 act	Kir21 block	TRPC4 PAM	TRPC6 inh	TRPC4 block	TRPC6 act
Cc1sc(NC(=O)CN2CCN(c3ccccn3)CC2)c(C#N)c1C	i	-4.5*	i	i	i	i
COc1ccc(Cl)cc1NC(=O)C(C)Sc1nncn1C (configuration not stated)	i	1.2	i	i	i	i
N#Cc1nc(Cc2cccc3ccccc23)oc1NCCCn1ccnc1	i	-4.2	i	i	i	i
CC(C)c1cc(-c2cc(C(=O)NCc3ccccc3)on2)nc(NCC2CC2)n1	i	2.1	10*	i	i	i
Cn1cccc1/C=N/NC(=O)CSc1nc2ccccc2n1C	i	-1.7	i	i	i	i
CC(=O)Nc1ccc(S(=O)(=O)Nc2nc3ccccc3nc2N2CCc3ccccc3C2)cc1	i	1.2	i	i	i	i
Cn1c(-c2ccc(F)cc2)cnc1NCc1ccccc1F	i	0.1	i	i	i	i
N=c1c(C(=O)NC2CCCC2)cc2c(=O)n3ccccc3nc2n1CC1CCCO1 (configuration not stated)	i	-1.4	i	i	i	i
Cc1ccc(S(=O)(=O)N2CCN3CCCC3C2)cc1 (configuration not stated)	i	-1.1	i	i	i	i
CCOc1cc(C2NC(=O)NC(O)(C(F)(F)F)C2C(=O)c2ccc(Cl)cc2)ccc1O (configuration not stated)	i	-2.2	i	i	i	i
COc1ccccc1NC(=O)CSc1nnnn1-c1ccccc1F	73*	0.51	i	i	i	i
CCC(=O)N1CCN(c2ccccc2NC(=O)COc2ccc(C(C)C)cc2)CC1	i	-2.6	11*	i	i	i
COc1ccccc1CNC(=O)c1ccccc1C(=O)NC(C)(C)C(=O)NCc1ccccc1OC	i	0.2	i	i	i	i
CC1=C(C(=O)OC(C)C)C(c2cn(-c3ccccc3)nc2-c2cccs2)NC(=O)N1 (configuration not stated)	i	1.3	13*	i	i	i
N#C/C(=C/c1ccc(N2CCCCC2)o1)C(=O)Nc1ccc(Cl)cc1	i	-0.78	i	i	i	i
CCCN(CCC)C(=O)Cc1coc2ccc3ccccc3c12	i	-4.5*	10*	i	i	i
CC(C)(C)C(=O)NC(=S)NNC(=O)c1ccc(-c2ccccc2)cc1	277*	-1	i	i	i	i
NC(=Nc1ccccc1)Nc1ccccc1	134*	-0.42	i	i	i	i
CCN1CCCC1CNS(=O)(=O)c1c(C)cc(C)cc1C (configuration not stated)	86*	-0.01	i	i	i	i
NS(=O)(=O)c1ccc(NC(=O)COC(=O)CSc2n[nH]c(-c3ccccc3)n2)cc1	i	-0.03	i	i	i	i
c1ccc(NC2=Nc3cccc4cccc2c34)cc1	i	-0.15	i	i	i	i
COc1ccc(CCNc2nnc(Sc3nnnn3-c3ccccc3)s2)cc1OC	i	-4.5*	i	i	i	i
CCn1c(=O)c(C(=O)NNC(=O)c2cccc(Cl)c2)c(O)c2ccccc21	i	0.01	i	i	i	i
CCOC(=O)c1oc2cccc(O)c2c1CN(Cc1ccccc1)C(C)=O	i	-0.97	i	i	i	i
Cc1ccc(C(=O)N2CCN(c3ccccn3)CC2)cc1	i	-0.71	i	i	i	i
SMILES	TRPC4 act	Kir21 block	TRPC4 PAM	TRPC6 inh	TRPC4 block	TRPC6 act
O=C1CSC(c2cccc([N+](=O)[O-])c2)N1Cc1ccccc1 (configuration not stated)	i	-4.5*	i	i	i	i
CCOC(=O)C(Cc1ccc(OC)c([N+](=O)[O-])c1)NC(=O)CCC(=O)Nc1ccc(OC)cc1 (configuration not stated)	i	-0.67	i	i	i	i
COc1ccc(Cl)cc1NC(=O)CN(C)C(=O)Cc1ccsc1	i	-1.3	i	i	i	i
CCCOP(=O)(c1ccc(N(C)C)cc1)C(O)c1ccc(Cl)cc1Cl (configuration not stated)	i	-1.2	10*	i	i	i
N#Cc1ccc(Oc2cccc(C(=O)O)c2)cc1C#N	i	0.19	i	i	i	i
CC1(c2ccc(OC(F)F)cc2)NC(=O)N(CC(=O)Nc2ccc(OC(F)F)cc2)C1=O (configuration not stated)	54*	-1.2	i	i	i	i
O=C(CSc1nccn1-c1ccc(Cl)cc1)NCc1ccc2c(c1)OCO2	i	-4.5*	i	i	i	i
COc1ccc(C(CNC(=O)COc2ccccc2OC)N(C)C)cc1OC (configuration not stated)	137*	0.88	i	i	i	i
O=C(CC(=O)c1c(F)cccc1Cl)c1ccccc1O	84*	2.8	i	i	i	i
CCCCNC(=O)N1CCOCCOCCN(C(=O)NCCCC)CCOCCOCC1	i	-0.36	i	i	i	i
OC(CNCCc1ccc(Cl)cc1)COc1cc(Cl)ccc1Cl (configuration not stated)	i	-14*	i	i	i	i
CC1(C)CC(=O)C(C=NCCN2CCN(C(=O)CCl)CC2)=C(O)C1	i	0.23	34*	i	i	i
c1ccc(-c2ccccc2OCCCN2CCCC2)cc1	i	-4.2*	i	i	i	i
N#CCCn1c(SCC(=O)NCc2ccco2)nc2ccccc21	i	0.66	i	i	i	i
COc1ccc(CNC(=O)CSCc2cnn(-c3ccccc3)c2-n2cccc2)cc1	i	-4.9*	i	i	i	i
CCOc1ccc2c(c1)-c1c(ssc1=S)C(C)(C)N2C(=O)CSC1=NCCS1	i	1.4	i	i	i	i
O=[N+]([O-])c1cccc(/C=N/Nc2nc(NCc3ccccc3)nc(N3CCOCC3)n2)c1O	53*	-0.01	i	i	i	i
CC(NCC(O)COCCC12CC3CC(CC(C3)C1)C2)c1ccccc1 (configuration not stated)	83*	-12*	i	i	i	i
CCOC(=O)C1(CCOc2ccccc2)CCN(Cc2cccs2)CC1	i	-5*	i	i	-5*	i
CCCNC(=O)c1nnsc1S(=O)c1ccc(Cl)cc1 (configuration not stated)	i	-6.1*	i	i	-6*	i
O=C(CN1C(=O)NC2(CCCC2)C1=O)Nc1ccccc1N1CCCC1	i	1.2	i	i	i	i
